Laboratory results: ChEMBL document CHEMBL1138800, “Synthesis and biological evaluation of novel N6-[4-(substituted)sulfonamidophenylcarbamoyl]adenosine-5'-uronamides as A3 adenosine receptor agonists” (J Med Chem, 2004)

Legend:
[1] = molecular target: T1, Adenosine receptor A2a (Homo sapiens, UniProt P29274); assay: Displacement of [3H]CGS-21680 binding to Adenosine A2 receptor expressed in CHO cells; assay type: cell-based
[2] = molecular target: T2, Adenosine receptor A1 (Homo sapiens, UniProt P30542); assay: Displacement of [3H]CHA binding to Adenosine A1 receptor expressed in CHO cells; assay type: cell-based
T2 sequence (P30542 whole entry): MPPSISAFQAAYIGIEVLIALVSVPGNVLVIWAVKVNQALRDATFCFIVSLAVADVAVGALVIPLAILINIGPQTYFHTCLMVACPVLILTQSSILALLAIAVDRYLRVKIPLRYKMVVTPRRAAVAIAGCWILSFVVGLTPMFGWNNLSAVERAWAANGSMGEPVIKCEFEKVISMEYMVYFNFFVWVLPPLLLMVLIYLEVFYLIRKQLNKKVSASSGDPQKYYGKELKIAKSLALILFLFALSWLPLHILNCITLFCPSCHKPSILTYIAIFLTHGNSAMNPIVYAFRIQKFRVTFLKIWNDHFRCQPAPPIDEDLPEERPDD
Outline: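 Human A1-transfected CHO membranes (adenosine deaminase-treated), 50 µg protein, incubated 120 min at 25 °C in 50 mM Tris HCl pH 7.4 with 1 nM [3H]-CHA and 6-8 agonist concentrations; nonspecific binding with 10 µM CHA. Filtration through GF/B filters, scintillation counting; Ki from IC50 via Cheng-Prusoff; geometric mean with confidence limits.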

[3] = molecular target: Adenosine receptors; A1 & A3 (Homo sapiens) (UniProt P30542+P0DMS8); assay: Ratio of binding affinity for Adenosine A1 and Adenosine A3 receptors; assay type: protein assay
[4] = molecular target: T3, Adenosine receptor A3 (Homo sapiens, UniProt P0DMS8); assay: Displacement of [125I]AB-MECA binding to Adenosine A3 receptor expressed in CHO cells; assay type: cell-based
T3 sequence (P0DMS8 whole entry): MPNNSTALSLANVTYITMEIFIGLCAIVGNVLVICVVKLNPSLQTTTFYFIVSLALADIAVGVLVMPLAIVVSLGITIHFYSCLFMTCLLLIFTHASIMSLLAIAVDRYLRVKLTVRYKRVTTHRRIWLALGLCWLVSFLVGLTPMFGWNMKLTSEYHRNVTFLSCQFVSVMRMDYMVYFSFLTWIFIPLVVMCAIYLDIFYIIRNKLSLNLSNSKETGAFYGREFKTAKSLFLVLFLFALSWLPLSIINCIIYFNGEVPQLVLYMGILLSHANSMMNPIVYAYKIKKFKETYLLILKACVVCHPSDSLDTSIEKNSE

[5] = molecular target: T1, Adenosine receptor A2a; assay: Inhibition of [3H]CGS-21680 binding to Adenosine A2A receptor expressed in CHO cells; assay type: cell-based; design: concentration or dose not given beside the values; conditions: concentration not given here
[6] = molecular target: T3, Adenosine receptor A3; assay: Inhibition of (10 uM) forskolin-mediated cAMP production in CHO cells expressing human Adenosine A3 receptor; assay type: functional, cell-based
[7] = molecular target: Adenosine receptors; A2a & A3 (Homo sapiens) (UniProt P0DMS8+P29274); assay: Ratio of binding affinity for Adenosine A2A and Adenosine A3 receptors; assay type: protein assay
Sequence of Adenosine receptors; A2a & A3 (Homo sapiens) (P29274 whole entry, looked up, one chain of several): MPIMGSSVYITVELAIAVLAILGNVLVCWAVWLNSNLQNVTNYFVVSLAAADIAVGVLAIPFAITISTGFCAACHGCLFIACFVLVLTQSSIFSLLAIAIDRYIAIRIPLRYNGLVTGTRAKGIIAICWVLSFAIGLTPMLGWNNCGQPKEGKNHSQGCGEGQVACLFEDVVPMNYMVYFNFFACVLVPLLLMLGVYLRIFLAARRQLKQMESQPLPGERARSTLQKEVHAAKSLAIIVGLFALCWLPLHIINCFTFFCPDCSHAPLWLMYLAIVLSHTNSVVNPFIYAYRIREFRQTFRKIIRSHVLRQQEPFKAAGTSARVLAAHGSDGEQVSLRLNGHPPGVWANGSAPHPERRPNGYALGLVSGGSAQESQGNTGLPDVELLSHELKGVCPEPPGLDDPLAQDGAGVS
Outline: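 Ki ratio of two competition binding assays on adenosine deaminase-treated membranes of CHO cells expressing human receptors (50 µg protein). […] A3: 1 nM [125I]-AB-MECA, 120 min, 4 °C, duplicates. Filtration read-out; Ki by Cheng-Prusoff.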

T1 sequence (P29274 whole entry): as the sequence (P29274 whole entry, looked up, one chain of several) above

CCNC(=O)[C@H]1OC(n2cnc3c(NC(=O)Nc4ccc(S(=O)(=O)NCC)cc4)ncnc32)C(O)C1O (single isomer, unassigned)
Ki [1]: > 1000 nM
Ki [2]: 250 nM
Ratio [3]: 10.9
Ki [4]: 23 nM
inhibition [5]: 34%

CCNC(=O)[C@H]1OC(n2cnc3c(NC(=O)Nc4ccc(S(=O)(=O)N(CC)CC)cc4)ncnc32)C(O)C1O (single isomer, unassigned)
Ki [1]: > 1000 nM
inhibition [5]: 28%

CCNC(=O)[C@H]1OC(n2cnc3c(NC(=O)Nc4ccc(S(=O)(=O)N5CC=CC5)cc4)ncnc32)C(O)C1O (single isomer, unassigned)
Ki [1]: > 1000 nM
Ki [2]: 250 nM
Ratio [3]: 13.2
Ki [4]: 19 nM
inhibition [5]: 17%

CCNC(=O)[C@H]1OC(n2cnc3c(NC(=O)Nc4ccc(S(=O)(=O)Nc5ccc(OC)cc5)cc4)ncnc32)C(O)C1O (single isomer, unassigned)
Ki [1]: > 1000 nM
Ki [2]: 280 nM
inhibition [5]: 34%

CCNC(=O)[C@H]1OC(n2cnc3c(NC(=O)Nc4ccc(S(=O)(=O)N5CCCC5)cc4)ncnc32)C(O)C1O (single isomer, unassigned)
Ki [1]: > 1000 nM
Ki [4]: 22 nM
inhibition [5]: 23%

CCNC(=O)[C@H]1OC(n2cnc3c(NC(=O)Nc4ccc(S(=O)(=O)N5CCCCC5)cc4)ncnc32)C(O)C1O (single isomer, unassigned)
Ki [1]: > 1000 nM
inhibition [5]: 15%

C=CCN(CC=C)S(=O)(=O)c1ccc(NC(=O)Nc2ncnc3c2ncn3C2O[C@H](C(=O)NCC)C(O)C2O)cc1 (single isomer, unassigned)
IC50 [6]: 65 nM
Ki [1]: > 1000 nM
Ki [2]: 380 nM
Ratio [3]: 38
Ki [4]: 10 nM
inhibition [5]: 15%

CCCCCNS(=O)(=O)c1ccc(NC(=O)Nc2ncnc3c2ncn3C2O[C@H](C(=O)NCC)C(O)C2O)cc1 (single isomer, unassigned)
Ki [1]: > 1000 nM
Ki [2]: 445 nM
Ratio [3]: 5.56
Ki [4]: 80 nM
inhibition [5]: 32%

CCCNS(=O)(=O)c1ccc(NC(=O)Nc2ncnc3c2ncn3C2O[C@H](C(=O)NCC)C(O)C2O)cc1 (single isomer, unassigned)
Ki [1]: > 1000 nM
Ki [2]: 290 nM
Ratio [3]: 11.6
Ki [4]: 25 nM
inhibition [5]: 31%

CCNC(=O)[C@H]1OC(n2cnc3c(NC(=O)Nc4ccc(S(=O)(=O)NC5CCCC5)cc4)ncnc32)C(O)C1O (single isomer, unassigned)
Ki [1]: > 1000 nM
Ki [2]: 415 nM
Ratio [3]: 17.3
Ki [4]: 24 nM
inhibition [5]: 19%

CCNC(=O)[C@H]1OC(n2cnc3c(NC(=O)Nc4ccc(S(=O)(=O)N(C)C(C)C)cc4)ncnc32)C(O)C1O (single isomer, unassigned)
inhibition [5]: 13%

CCNC(=O)[C@H]1OC(n2cnc3c(NC(=O)Nc4ccc(S(=O)(=O)NC(C)(C)C)cc4)ncnc32)C(O)C1O (single isomer, unassigned)
Ki [1]: > 1000 nM
Ki [2]: 250 nM
Ratio [3]: 12.5
Ki [4]: 20 nM
inhibition [5]: 32%

CCNC(=O)[C@H]1OC(n2cnc3c(NC(=O)Nc4ccc(S(=O)(=O)N(CCCl)CCCl)cc4)ncnc32)C(O)C1O (single isomer, unassigned)
Ki [1]: > 1000 nM
Ki [2]: 730 nM
Ratio [3]: 31.7
Ki [4]: 23 nM
inhibition [5]: 27%

CCNC(=O)[C@H]1O[C@@H](n2cnc3c(NC(=O)Nc4ccc(S(N)(=O)=O)cc4)ncnc32)C(O)C1O (single isomer, unassigned)
IC50 [6]: 81 nM
Ratio [7]: 6.43
Ki [1]: 95.2 nM
Ki [2]: 30.1 nM
Ratio [3]: 2.03
Ki [4]: 14.8 nM

CCNC(=O)[C@H]1OC(n2cnc3c(NC(=O)Nc4ccc(S(=O)(=O)NC56CC7CC(CC(C7)C5)C6)cc4)ncnc32)C(O)C1O (single isomer, unassigned)
Ki [1]: > 1000 nM
Ki [2]: 240 nM
Ratio [3]: 7.5
Ki [4]: 35 nM
inhibition [5]: 31%

CCNC(=O)[C@H]1OC(n2cnc3c(NC(=O)Nc4ccc(S(=O)(=O)NC5CCCCC5)cc4)ncnc32)C(O)C1O (single isomer, unassigned)
Ki [1]: > 1000 nM
Ki [2]: 350 nM
inhibition [5]: 25%

C=CCN(C)S(=O)(=O)c1ccc(NC(=O)Nc2ncnc3c2ncn3C2O[C@H](C(=O)NCC)C(O)C2O)cc1 (single isomer, unassigned)
IC50 [6]: 42 nM
Ki [1]: > 1000 nM
Ki [4]: 10 nM
inhibition [5]: 10%

CCNC(=O)[C@H]1OC(n2cnc3c(NC(=O)Nc4ccc(S(=O)(=O)NCc5ccccc5)cc4)ncnc32)C(O)C1O (single isomer, unassigned)
Ki [1]: > 1000 nM
Ki [2]: 300 nM
inhibition [5]: 30%

CCNC(=O)[C@H]1OC(n2cnc3c(NC(=O)Nc4ccc(S(=O)(=O)N5CCOCC5)cc4)ncnc32)C(O)C1O (single isomer, unassigned)
Ki [1]: > 1000 nM
Ki [2]: 725 nM
Ratio [3]: 36.2
Ki [4]: 20 nM
inhibition [5]: 20%

CCCN(CCC)S(=O)(=O)c1ccc(NC(=O)Nc2ncnc3c2ncn3C2O[C@H](C(=O)NCC)C(O)C2O)cc1 (single isomer, unassigned)
Ki [1]: > 1000 nM
Ki [2]: 350 nM
Ratio [3]: 25
Ki [4]: 14 nM
inhibition [5]: 15%

CCNC(=O)[C@H]1OC(n2cnc3c(NC(=O)Nc4ccc(S(=O)(=O)N(C)C)cc4)ncnc32)C(O)C1O (single isomer, unassigned)
Ki [1]: > 1000 nM
Ki [2]: 280 nM
inhibition [5]: 21%
